From PubChem BioAssay
p97 ATPase inh: blocks human p97 ATPase activity | P55072 | recombinant p97 ATPase, Kinase-Glo ATP luminescence, 3 h | inhibition, % at 8 µM | actives 0.42% (n = 220,000) | AID 1481; in the data active = inhibition above about 15%;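 note: 0% = DMSO vehicle and 100% = wells lacking enzyme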
Target sequence (P55072 whole entry, looked up): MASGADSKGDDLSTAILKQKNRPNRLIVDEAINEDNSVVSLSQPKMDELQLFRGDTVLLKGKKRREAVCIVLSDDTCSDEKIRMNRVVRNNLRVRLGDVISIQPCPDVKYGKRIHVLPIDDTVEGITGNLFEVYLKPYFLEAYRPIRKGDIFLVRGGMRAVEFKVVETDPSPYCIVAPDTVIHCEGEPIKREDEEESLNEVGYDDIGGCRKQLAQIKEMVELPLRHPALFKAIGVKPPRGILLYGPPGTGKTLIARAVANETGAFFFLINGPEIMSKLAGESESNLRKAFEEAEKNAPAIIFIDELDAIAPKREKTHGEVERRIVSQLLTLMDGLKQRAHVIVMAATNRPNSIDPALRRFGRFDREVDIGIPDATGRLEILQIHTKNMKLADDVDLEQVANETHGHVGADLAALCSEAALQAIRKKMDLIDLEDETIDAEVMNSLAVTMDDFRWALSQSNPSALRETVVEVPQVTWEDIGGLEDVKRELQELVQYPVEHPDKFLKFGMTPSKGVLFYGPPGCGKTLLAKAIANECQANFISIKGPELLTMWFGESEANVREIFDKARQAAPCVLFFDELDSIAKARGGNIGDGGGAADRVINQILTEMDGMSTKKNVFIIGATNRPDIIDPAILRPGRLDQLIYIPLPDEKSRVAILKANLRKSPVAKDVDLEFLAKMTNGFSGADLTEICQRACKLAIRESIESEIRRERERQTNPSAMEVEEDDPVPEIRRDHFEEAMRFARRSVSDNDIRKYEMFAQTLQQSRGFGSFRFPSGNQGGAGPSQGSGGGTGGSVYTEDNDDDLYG
XBP1 UPR activ: adaptive UPR (XBP1) activation | CHO-XBP1 luciferase reporter, IRE1-XBP1 UPR activation, luminescence; percent of tunicamycin response, DMSO as zero | activation, % at 20 µM | actives 0.33% (n = 330,000) | AID 463104;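 active = versus positive control, 20 µM dose yields 30% or more activation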;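 note: 100% = tunicamycin at 10 µg/mL and 0% = DMSO only wells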
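Signal: luciferase luminescence; Assay system: CHO-XBP1 luciferase reporter cells; Amount: one thousand reporter cells per well; Dosing: 20 µM single concentration, DMSO 1%; Benchmarks: high control tunicamycin 10 µg/mL final, low control DMSO vehicle only; Schedule: 6 h compound exposure at 37 °C, 5% CO2; Evaluation: percent activation relative to tunicamycin reference.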
M18AAP inhibitor: PfM18AAP enzyme inhibition; inhibition, % at 7.35 µM; actives 1.2% (n = 290,000); AID 1822; recombinant PfM18AAP, H-Glu-NHMec fluorogenic cleavage;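 active = inhibition above the campaign mean inhibition over all tested compounds plus 3 SD, cut at about 28% in these data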;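 note: 0% = plate median of test compound wells and 100% = 2 mM ZnCl2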
CHOP UPR activ: apoptotic UPR (CHOP) activation; CHO-CHOP luciferase reporter, luminescence; percent of tunicamycin response over DMSO baseline; activation, % at 10 µM; actives 0.34% (n = 330,000);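 active = at 10 µM dose, activation of 40% or more, normalized to positive control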;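 note: 100% = tunicamycin at 10 µg/mL and 0% = DMSO alone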
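System: CHO-CHOP luciferase reporter cell line | Buffer or medium: F12 medium containing 10% fetal bovine serum | Doses: One dose, 10 µM in 0.5% DMSO | Times: 6 h compound exposure at 37 °C after overnight seeding | Signal: Luciferase luminescence | Read-out: % activation vs tunicamycin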
HCV NS3 hel inh: blocks Hepatitis C virus NS3 helicase unwinding; NS3 helicase DNA unwinding, Cy5 molecular beacon fluorescence; inhibition, % at 10.9 µM; actives 0.56% (n = 290,000); AID 1800;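 active = inhibition above the mean of all tested compounds plus 3 SD, set per campaign, cut at about 35% in these data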;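 note: 0% = DMSO wells and 100% = thioflavine S control wells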
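Compound dosing – single dose, 10.9 µM nominal final, DMSO 0.8% final · System – NS3 helicase fragment of HCV · Buffer or medium – MOPS pH 6.5, MgCl2, DTT, Tween20, BSA · Signal – Cy5 beacon fluorescence read at start and 1 h · Also added – annealed dual-labelled DNA beacon duplex, ATP-started · Schedule – 1 h at 25 °C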
CHOP inh: CHOP inhibition in unfolded protein response; actives 3.8% (n = 220,000); CHO-K1 CHOP-promoter luciferase, tunicamycin-induced, 15-18 h; AID 2732; inhibition, % at 10 µM;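 active = compounds that reduced the stress-induced luciferase reporter signal by more than about 70% of percent inhibition, limit read from the data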;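 note: 0% = tunicamycin plus vehicle and 100% = wells without tunicamycin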
* marks the source's active call; other numbers are inactive results; x = no result shown. A selection: hits, their analogues and other compounds. The true share with any hit is near 4.5%.

SMILES	p97 ATPase inh	XBP1 UPR activ	M18AAP inhibitor	CHOP UPR activ	HCV NS3 hel inh	CHOP inh
CCOC(=O)C1=C(N)c2ccccc2CC1C1CCCC1 (configuration not stated)	0	2	-1	-2	4	91*
O=C(CNC(=O)c1ccc(Br)o1)NCC1CCCCC1	x	2	x	-1	x	x
COc1ccc2nc(NC(=O)C3CCCN(S(=O)(=O)c4c(C)noc4C)C3)sc2c1 (configuration not stated)	2	-4	-9	1	-6	75*
COc1ccc(S(=O)(=O)N(C)CC(=O)N2CCCC2)cc1OC	x	-5	7	1	14	x
CC1CCN(C(=O)CN2c3cccc4cccc(c34)S2(=O)=O)CC1	x	-1	x	2	x	x
N#C/C(=C\c1cn[nH]c1-c1ccc(Cl)cc1)C(=O)NC1CC1	3	4	1	1	-2	-13
CCn1c(-c2c(Cl)c(C)nn2C)n[nH]c1=S	-4	-3	32*	-1	3	46
COc1ccc2nc(/N=C(\N)NC(=O)N3c4ccccc4Sc4ccccc43)nc(C)c2c1	3	2	-5	2	5	77*
C=CCNC(=O)C(=O)NCC1CCCN1S(=O)(=O)c1cccs1 (configuration not stated)	x	-2	x	1	x	x
Cc1ccc(NC(=O)C(C)c2ccc(-c3ccccc3)c(F)c2)cc1 (configuration not stated)	0	-2	4	-1	1	73*
CC1CCN(S(=O)(=O)c2cccc(C(=O)NCc3ccco3)c2)CC1	2	0	-7	-1	7	-3
CCC(C)C(NC(=O)c1ccccc1NC(=O)c1ccc(OC)cc1)C(=O)NCc1ccco1 (configuration not stated)	0	-1	-1	0	-3	71*
COc1cccc(C2c3[nH]c4ccccc4c3C[C@H]3C(=O)N(c4ccccc4C(=O)NCCCN4CCOCC4)C(=O)N23)c1 (some centres not stated)	x	-2	9	-1	-94	x
CCn1cc(Br)c(-c2nc3ccccc3c(=O)n2N)n1	1	1	7	2	0	90*
C=CC(N)CCC(=O)O (configuration not stated)	x	x	x	x	x	91*
CC(C)(C)OC(=O)C[C@@H]1C/C=C\C[C@H](CC(=O)N(CCO)Cc2ccccc2)C(=O)N2CCC[C@H]2COC1=O	x	1	x	2	x	x
Cc1ccc2oc(=O)n(Cc3ccccc3OC(C)C)c2c1	4	-2	0	-1	-2	84*
CCOc1ccccc1NC(=O)c1ccc(NC(=O)C2CCCO2)cc1 (configuration not stated)	x	0	-10	3	-14	x
CC1Sc2ccc(S(=O)(=O)CCC(=O)Nc3ccccn3)cc2NC1=O (configuration not stated)	x	-4	29*	0	19	x
O=C(CSc1nc2ccc(Cl)cc2[nH]1)Nc1ccc2c(c1)CCC2	3	-2	5	2	-14	71*
COCCn1c(C)cc(/C=C2/NC(=O)N(c3cccc(Cl)c3)C2=O)c1C	4	2	4	3	2	71*
NC(=O)c1cc(S(=O)(=O)NCCc2ccc(S(N)(=O)=O)cc2)cs1	x	-6	2	-1	2	x
Cc1ccc(S(=O)(=O)NC(c2ccccc2)C(C)C(=O)n2nc(C)cc2C)cc1 (configuration not stated)	-4	-6	8	-1	-6	73*
CC1(C)NC(=O)N(CC(=O)OCC(=O)c2ccc(Br)s2)C1=O	x	-5	x	0	x	x
Cc1cc(NC(=O)COC(=O)C2CSC3(C)CCC(=O)N23)ccc1Br (configuration not stated)	x	-1	x	1	x	x
SMILES	p97 ATPase inh	XBP1 UPR activ	M18AAP inhibitor	CHOP UPR activ	HCV NS3 hel inh	CHOP inh
COc1ccc(CNc2nc3ccccc3n2CCN2CCCCC2)cc1	1	0	1	0	-9	21
CCOc1ccc(-c2cc(NC(=O)Cn3ncc4c3-c3ccccc3OC4)on2)cc1OCC	-7	-2	-8	0	-4	100*
O=C(Nc1nc(-c2ccccc2)cs1)c1ccc(Br)o1	-1	5	-1	6	2	74*
Nc1ccccc1Nc1cc(-c2ccccc2)nn1-c1cccc(Cl)c1	1	-1	4	2	3	90*
COC(=O)c1c(NC(=O)Cc2ccccc2)sc2c1CC(C)(C)NC2(C)C	x	5	29*	0	-23	x
CC(=O)Nc1ccc2c(c1)nc(CCNC(=O)c1ccco1)n2C	x	1	-4	1	-4	x
COc1cccc(OCC(=O)NC2CCS(=O)(=O)C2)c1 (configuration not stated)	x	3	x	0	x	x
CCCCCOc1ccc(NC(=O)CSc2cccc3cccnc23)cc1	8	13	5	9	-10	58
O=C(OCc1csc(Nc2ccccc2)n1)c1ccc(Cl)cc1	-5	-2	1	-1	-5	74*
CCOC(=O)c1[nH]c2ccc(OC)cc2c1NC(=O)c1ccccc1C(=O)O	x	6	21	0	5	x
CCCCOC(=O)Cn1c(=O)n(CC(=O)OCCCC)c2ccccc21	-2	-4	1	-2	2	2
CCCCCCCCCC[n+]1cccc2c3ccccc3ccc21	0	x	0	x	-39	106*
CN1CCN(c2oc(COc3ccc(-c4ccccc4)cc3)nc2C#N)CC1	-8	0	12	0	-85	87*
COc1ccc(CCC(C)Nc2ccc(F)c(F)c2)cc1 (configuration not stated)	-1	-2	3	0	-6	59
CC1CC(=O)Nc2ccccc2N1C(=O)CN1CCN(c2ccccc2)CC1 (configuration not stated)	5	2	-1	1	8	80*
O=C(NC1=C(NC2CCS(=O)(=O)C2)C(=O)c2ccccc2C1=O)c1ccccc1 (configuration not stated)	2	12	3	3	-1	102*
CC(C)(C)NC(=O)NC(=O)COC(=O)CCC1CCCC1	-3	-1	-14	1	-6	77*
N#C/C(=C(/O)CSc1ccccc1C(=O)O)c1nc2ccccc2s1	16*	3	7	-1	-1	-14
COc1ccccc1-c1c(C)nn2c(N3CCN(Cc4ccccc4)CC3)cc(C)nc12	-8	-2	-3	0	-36	92*
CCCn1c(CN(Cc2ccccc2)Cc2ccccc2)nc2c1c(=O)n(C)c(=O)n2C	1	-1	3	1	2	92*
Cc1cc(NC(=O)c2ccc3nc(-c4ccccc4)c(-c4ccccc4)nc3c2)no1	3	13	3	8	1	78*
